Reference: ChEMBL document CHEMBL1126036, “Quinolone antibacterial agents. Synthesis and structure-activity relationships of a series of amino acid prodrugs of racemic and chiral 7-(3-amino-1-pyrrolidinyl)quinolones. Highly soluble quinolone prodrugs with in vivo pseudomonas activity” (J Med Chem, 1992)
≈ marks a conversion by molar mass, not a printed value.

Tests used:
[1] = system: Mus musculus; assay: In vivo potency against acute systemic infection in mouse caused by Streptococcus pneumoniae SV-1 on oral administration by gavage; type: functional; conditions: read-out: PD50
Outline: (§1)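 Acute systemic mouse infection. A single oral dose was given by gavage at the time of challenge. Potency is reported as the median protective dose (PD50, mg/kg), determined by earlier published methods.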

[2] = system: Providencia rettgeri; assay: In vitro antibacterial activity against gram negative Providencia rettgeri M-1771.; type: functional
[3] = system: Streptococcus pneumoniae; assay: In vivo potency against acute systemic infection in mouse caused by Streptococcus pneumoniae SV-1 on subcutaneous injection.; type: functional; conditions: sc, read-out: PD50
Outline: (§2)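 Acute systemic mouse infection. A single subcutaneous dose was injected at the time of challenge. Potency is reported as the median protective dose (PD50, mg/kg), determined by earlier published methods.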

[4] = Solubility (at pH 7.4); type: physicochemical; conditions: buffer
Outline: (§3)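 Solubility was measured either from HPLC peak areas at equilibrium or by a conventional weight-per-volume method. All solutions were held for 24 h before measurement.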

[5] = Aqueous solubility; type: physicochemical; conditions: water (aqueous); read-out: S; outline: as §3
[6] = system: Pseudomonas aeruginosa; assay: In vitro antibacterial activity against gram negative Pseudomonas aeruginosa UI-18.; type: functional
[7] = system: Staphylococcus aureus; assay: In vitro antibacterial activity against gram positive Staphylococcus aureus H-228.; type: functional
[8] = Solubility (in 0.1 N HCl); type: physicochemical; conditions: read-out: S; outline: as §3
[9] = system: Staphylococcus aureus; assay: In vitro antibacterial activity against gram positive Staphylococcus aureus UC76.; type: functional
[10] = Solubility (at pH 4); type: physicochemical; conditions: buffer, read-out: S; outline: as §3
[11] = system: Streptococcus pneumoniae; assay: In vitro antibacterial activity against gram positive Streptococcus pneumoniae SV-1.; type: functional
[12] = system: Streptococcus pyogenes; assay: In vitro antibacterial activity against gram positive Streptococcus pyogenes C-203.; type: functional
[13] = system: Enterobacter cloacae; assay: In vitro antibacterial activity against gram negative Enterobacter cloacae MA 2646.; type: functional
[14] = system: Escherichia coli; assay: In vivo potency against acute systemic infection in mouse caused by Escherichia coli vogel on subcutaneous injection.; type: functional; conditions: sc, read-out: PD50; outline: as §2
[15] = system: Klebsiella pneumoniae; assay: In vitro antibacterial activity against gram negative Klebsiella pneumoniae MGH-2.; type: functional
[16] = system: Escherichia coli; assay: In vivo potency against acute systemic infection in mouse caused by Escherichia coli Vogel on oral administration by gavage.; type: functional; conditions: read-out: PD50; outline: as §1
[17] = system: Escherichia coli; assay: In vitro antibacterial activity against gram negative Escherichia coli Vogel.; type: functional
[18] = system: Enterococcus faecalis; assay: In vitro antibacterial activity against gram positive Enterococcus faecalis MGH-2.; type: functional
[19] = system: Klebsiella pneumoniae; assay: In vitro antibacterial activity against gram negative Klebsiella pneumoniae. MGH-2; type: functional
[20] = system: Mus musculus; assay: In vivo potency against acute systemic infection in mouse caused by Streptococcus pneumoniae SV-1 on subcutaneous injection; type: functional; conditions: sc, read-out: PD50; outline: as §2
[21] = system: Pseudomonas aeruginosa; assay: In vitro antibacterial activity against gram negative Pseudomonas aeruginosa. UI-18; type: functional
[22] = system: DNA gyrase (Escherichia coli); assay: In vitro concentration inhibiting DNA gyrase induced cleavage in Escherichia coli H560
[23] = system: Mus musculus; assay: In vivo potency against acute systemic infection in mouse caused by Streptococcus pyogenes C-203 on oral administration by gavage; type: functional; conditions: read-out: PD50; outline: as §1
[24] = system: Mus musculus; assay: In vivo potency against acute systemic infection in mouse caused by Pseudomonas aeruginosa. UI-18. on subcutaneous injection.; type: functional; conditions: sc, read-out: PD50; outline: as §2
[25] = system: Mus musculus; assay: In vivo potency against acute systemic infection in mouse caused by Pseudomonas aeruginosa UI-18 on oral administration by gavage.; type: functional; conditions: read-out: PD50; outline: as §1
[26] = system: Mus musculus; assay: In vivo potency against acute systemic infection in mouse caused by Streptococcus pyogenes C-203 on subcutaneous injection; type: functional; conditions: sc, read-out: PD50; outline: as §2
[27] = system: Streptococcus pneumoniae; assay: In vivo potency against acute systemic infection in mouse caused by Streptococcus pneumoniae SV-1 on oral administration by gavage.; type: functional; conditions: read-out: PD50; outline: as §1
[28] = target: DNA gyrase (Escherichia coli) (UniProt P0AES6+P0AES4); assay: In vitro concentration inhibiting DNA gyrase induced cleavage in Escherichia coli H560.; type: functional
Outline: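 DNA gyrase test run as described in earlier work. The value is the drug concentration (µg/mL) needed to cause DNA cleavage.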

[29] = system: Mus musculus; assay: In vivo potency against acute systemic infection in mouse caused by Escherichia coli vogel on subcutaneous injection; type: functional; conditions: sc, read-out: PD50; outline: as §2
[30] = system: Mus musculus; assay: In vivo potency against acute systemic infection in mouse caused by Escherichia coli vogel on oral administration by gavage; type: functional; conditions: read-out: PD50; outline: as §1
[31] = system: Escherichia coli; assay: In vitro antibacterial activity against gram negative Escherichia coli vogel; type: functional
[32] = system: Enterobacter cloacae; assay: In vitro antibacterial activity against gram negative Enterobacter cloacae MA 2646; type: functional
[33] = system: Mus musculus; assay: In vivo potency against acute systemic infection in mouse caused by Escherichia coli Vogel on oral administration by gavage; type: functional; conditions: read-out: PD50; outline: as §1
[34] = system: Mus musculus; assay: In vivo potency against acute systemic infection in mouse caused by Escherichia coli Vogel on subcutaneous injection; type: functional; conditions: sc, read-out: PD50; outline: as §2

SMILES | ED50 [1] | MIC [2] | ED50 [3] | solubility ([4]; read-out: S) | solubility [5] | MIC [6] | MIC [7] | solubility [8] | MIC [9] | solubility [10] | MIC [11] | MIC [12] | MIC [13] | ED50 [14] | ED50 [16] | MIC [17] | MIC [18] | MIC [19] | ED50 [23] | ED50 [26] | further results
Cl.N[C@@H](Cc1ccccc1)C(=O)NC1CCN(c2nc3c(cc2F)c(=O)c(C(=O)O)cn3C2CC2)C1.O (stereo partly specified) | 65 mg/kg | 6.3 µg/mL | 37 mg/kg | 60 µg/mL | > 200000 µg/mL | 6.3 µg/mL | 3.1 µg/mL | 80000 µg/mL | 0.4 µg/mL | > 100000 µg/mL | 0.8 µg/mL | 1.6 µg/mL | 0.4 µg/mL | 0.4 mg/kg | 2 mg/kg | 0.8 µg/mL | 0.8 µg/mL |  |  |  | MIC [15]: 3.1 µg/mL
Cl.NCCCC[C@H](N)C(=O)NC1CCN(c2nc3c(cc2F)c(=O)c(C(=O)O)cn3C2CC2)C1.O (stereo partly specified) | 71 mg/kg | 25 µg/mL |  |  | > 300000 µg/mL |  | 25 µg/mL | > 200000 µg/mL | 6.3 µg/mL | > 600000 µg/mL | > 25 µg/mL | > 25 µg/mL | 12.5 µg/mL |  |  | 12.5 µg/mL | > 25 µg/mL | 25 µg/mL |  |  | solubility [4]: 70 µg/mL; ED50 [20]: 70 mg/kg; MIC [21]: > 25 µg/mL
NC1CCN(c2nc3c(cc2F)c(=O)c(C(=O)O)cn3C2CC2)C1 (stereo unspecified) |  | 0.05 µg/mL (≈ 0.15 µM) | 33 mg/kg |  |  | 0.05 µg/mL (≈ 0.15 µM) | 0.2 µg/mL (≈ 0.602 µM) |  | 0.013 µg/mL (≈ 0.0391 µM) |  | 0.2 µg/mL (≈ 0.602 µM) | 0.2 µg/mL (≈ 0.602 µM) | 0.025 µg/mL (≈ 0.0752 µM) | 0.6 mg/kg | 2 mg/kg | 0.013 µg/mL (≈ 0.0391 µM) | 0.2 µg/mL (≈ 0.602 µM) | 0.025 µg/mL (≈ 0.0752 µM) | 32 mg/kg | 14 mg/kg | Cleavage [22]: 1 µg/mL; ED50 [24]: 3 mg/kg; ED50 [25]: 7 mg/kg; ED50 [27]: 58 mg/kg
C[C@@H]1CN(c2c(F)c(N)c3c(=O)c(C(=O)O)cn(C4CC4)c3c2F)C[C@H](C)N1 [SPARFLOXACIN] | 14 mg/kg | 0.2 µg/mL (≈ 0.51 µM) |  | 10 µg/mL (≈ 25.5 µM) | 90 µg/mL (≈ 229 µM) | 0.8 µg/mL (≈ 2.04 µM) | 0.05 µg/mL (≈ 0.127 µM) | 400 µg/mL (≈ 1020 µM) | 0.025 µg/mL (≈ 0.0637 µM) | 30 µg/mL (≈ 76.5 µM) | 0.05 µg/mL (≈ 0.127 µM) | 0.1 µg/mL (≈ 0.255 µM) | 0.025 µg/mL (≈ 0.0637 µM) | 0.2 mg/kg | 1 mg/kg | 0.025 µg/mL (≈ 0.0637 µM) | 0.1 µg/mL (≈ 0.255 µM) |  | 17 mg/kg | 17 mg/kg | ED50 [24]: 7 mg/kg; ED50 [25]: 14 mg/kg; ED50 [20]: 13 mg/kg; Cleavage [28]: 2.5 µg/mL; MIC [15]: 0.05 µg/mL (≈ 0.127 µM)
CC(C)[C@H](N)C(=O)NC1CCN(c2nc3c(cc2F)c(=O)c(C(=O)O)cn3C2CC2)C1.Cl.O (stereo partly specified) |  | 1.6 µg/mL |  | 80 µg/mL | > 200000 µg/mL |  | 1.6 µg/mL | > 200000 µg/mL | 0.4 µg/mL | > 200000 µg/mL | 1.6 µg/mL | 1.6 µg/mL | 0.4 µg/mL |  |  |  | 1.6 µg/mL | 1.6 µg/mL | 76 mg/kg | 27 mg/kg | ED50 [29]: 0.6 mg/kg; ED50 [30]: 3 mg/kg; MIC [31]: 0.4 µg/mL; MIC [21]: 3.1 µg/mL
Cl.Nc1c(F)c(N2CC[C@@H](N)C2)c(F)c2c1c(=O)c(C(=O)O)cn2C1CC1.O |  | 0.05 µg/mL | 3.5 mg/kg | 40 µg/mL | 2800 µg/mL | 0.02 µg/mL | 0.025 µg/mL | 200 µg/mL | 0.006 µg/mL | 2600 µg/mL | 0.003 µg/mL | 0.025 µg/mL |  | 0.3 mg/kg | 1.7 mg/kg | 0.013 µg/mL | 0.05 µg/mL |  | 12 mg/kg | 7.5 mg/kg | MIC [32]: 0.013 µg/mL; Cleavage [28]: 0.1 µg/mL; ED50 [27]: 15 mg/kg; MIC [15]: 0.025 µg/mL
Cl.N[C@H]1CCN(c2c(F)cc3c(=O)c(C(=O)O)cn(C4CC4)c3c2F)C1.O | 15 mg/kg | 0.006 µg/mL | 7 mg/kg |  | 17000 µg/mL | 0.025 µg/mL | 0.013 µg/mL |  | 0.003 µg/mL |  | 0.013 µg/mL | 0.013 µg/mL | 0.013 µg/mL |  |  | 0.006 µg/mL | 0.025 µg/mL | 0.003 µg/mL |  |  | ED50 [33]: 1 mg/kg; Cleavage [22]: 0.1 µg/mL; ED50 [34]: 0.2 mg/kg
